Assay outcomes (PubChem)
AF4-AF9 inh: MLL-AF4/AF9 protein interaction inhibition | P42568 | AlphaScreen, biotin-AF4 peptide binding to FLAG-AF9 | inhibition, % at 10 µM | actives 0.47% (n = 350,000) | AID 651704;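 active means every replicate reaching a set inhibition limit, whatever the replicate mean, cut at about 25% in these data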
S100A4 inh HTS: S100A4-myosin IIA interaction inhibition. P26447. S100A4/TAMRA-MyoIIA peptide fluorescence polarization. inhibition, % at 10.7 µM. actives 0.14% (n = 360,000);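 active means mean inhibition of at least 70% across replicates, with every replicate also reaching that level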
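incubation = readout 5 min after mixing, signal stable up to 60 min | system = S100A4 monomer protein | buffer or medium = HEPES pH 7.2 with CaCl2, KCl, NaCl, DTT, Triton | benchmarks = neutral control DMSO, positive control TFP | also added = fluorescent myosin IIA peptide, 5 nM | compound dosing = one concentration per compound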
Ecoli rRNA inh: selective bacterial rRNA inhibition in E. coli; E. coli WT GFP vs humanized-ribosome RFP mutants, fluorescence, 24 h; stronger effect = lower value; DMSO median 0, no signal -100; GFP signal change (wild-type ribosome), % (test concentration not listed); actives 1.6% (n = 350,000);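 active means significant combined selectivity score with lowered wild-type GFP, culture density cut under 30%, mutant RFP and density less affected; inactive means any of these conditions unmet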
SIRT5 inh: sirtuin-5 (human) deacylase inhibition; Purified SirT5, succinyl-peptide AMC, trypsin-coupled fluorescence; inhibition, % at 15 µM; actives 1.1% (n = 330,000); in the data active means inhibition above about 15%
ERAP1 inh: blocks human ERAP1 aminopeptidase activity. Q9NZ08. inhibition, % at 10.7 µM. recombinant ERAP1, Leu-AMC fluorescence, 60 min. actives 0.15% (n = 340,000);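 active means mean replicate inhibition of at least 30%, or all replicates individually reaching that 30% level; inactive means mean below 30% and not every replicate reaching it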
E-sel inducer: induces E-selectin expression in human endothelial cells; HUVEC E-selectin immunofluorescence imaging; normalized: neutral wells 0, TNF-alpha wells 100; activation, % at 7.58 µM; actives 0.37% (n = 260,000); P16581;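 active means mean E-selectin-positive cell signal at least 10% of the positive control, reached in at least 60% of replicates, without over 20% cell loss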
Target sequence (P16581 whole entry, looked up): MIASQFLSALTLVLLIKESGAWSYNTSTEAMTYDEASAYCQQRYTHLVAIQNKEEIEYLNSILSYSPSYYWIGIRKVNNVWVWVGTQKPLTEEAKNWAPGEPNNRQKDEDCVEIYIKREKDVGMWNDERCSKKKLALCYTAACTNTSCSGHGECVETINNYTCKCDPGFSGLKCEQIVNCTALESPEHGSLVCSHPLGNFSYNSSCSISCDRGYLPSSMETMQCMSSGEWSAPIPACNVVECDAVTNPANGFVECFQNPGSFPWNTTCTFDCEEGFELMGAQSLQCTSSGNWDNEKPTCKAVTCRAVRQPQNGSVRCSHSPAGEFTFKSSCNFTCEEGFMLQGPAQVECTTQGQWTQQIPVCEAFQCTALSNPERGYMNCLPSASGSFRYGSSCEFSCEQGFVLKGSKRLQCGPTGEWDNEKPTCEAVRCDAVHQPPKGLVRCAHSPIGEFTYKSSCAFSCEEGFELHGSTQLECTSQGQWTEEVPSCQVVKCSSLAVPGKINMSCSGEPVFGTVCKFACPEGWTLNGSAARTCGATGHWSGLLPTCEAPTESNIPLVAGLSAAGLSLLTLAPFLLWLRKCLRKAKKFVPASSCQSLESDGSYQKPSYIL
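Test system: HUVEC | Signal: Immunofluorescence imaging | Read-out: Percent E-selectin-positive cells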
A number is an active result; i = inactive; nt = no result shown; ! = not active in a repeat. Sampled rows, rich in hits. Any-hit rate of the full collection: about 3.4%.

SMILES	AF4-AF9 inh	S100A4 inh HTS	Ecoli rRNA inh	SIRT5 inh	ERAP1 inh	E-sel inducer
Nc1cccc2cc(S(=O)(=O)O)ccc12	i	i	i	57.2	i	i
COc1ccc(N=C2NC(=O)/C(=C\c3ccco3)S2)cc1	i	i	i	i	i	i
S=c1[nH]nc(C2(c3ccccc3)CCCC2)o1	i	i	i	i	nt	i
Cc1noc(C)c1NC(=O)N(C)C[C@@H]1Oc2ccc(NS(=O)(=O)c3c(C)noc3C)cc2CC(=O)N([C@@H](C)CO)C[C@@H]1C	i	i	i	i	i	i
Cc1ccc(-c2csc(N(CCCN(C)C)C(=O)c3ccco3)n2)cc1	i	i	i	i	i	i
COc1cccc(NC(=O)Nc2ccc3c(c2)C(=O)N(C)[C@H]2CC[C@@H](CC(=O)NCCc4ccccc4)O[C@H]2CO3)c1	i	i	i	i	i	i
Cc1ccc(C)c(OCCC(=O)Nc2cccc(S(=O)(=O)NC3=NCCCCC3)c2)c1	i	i	-22	i	i	nt
Nc1c(O)ccc2c1C(=O)c1ccccc1C2=O	i	i	-56.0	i	i	i
Cn1c(=O)n(Cc2ccc(Br)cc2)c2ccccc21	i	i	-48	i	i	nt
O=C(C[C@@H]1C[C@@H]2c3cc(NC(=O)Nc4ccccc4)ccc3O[C@@H]2[C@H](CO)O1)NC1CCCC1	i	i	i	i	i	i
COc1cccc(NC(=O)COC(=O)c2sccc2C)c1	i	i	-20.9	nt	i	i
O=C(N/N=C/c1c[nH]c2ccc(Br)cc12)c1ccc2c(c1)OCO2	i	i	-30	i	i	i
COc1ccccc1C1CCN(C(=O)c2ccccc2)CC1	i	i	i	i	i	i
CC(=O)N1CCN=C1SCc1ccc(Br)cc1	i	i	i	nt	nt	nt
C[C@H]1CN([C@@H](C)CO)C(=O)c2ccccc2-c2ccccc2CO[C@@H]1CN(C)C(=O)Nc1ccccc1C(F)(F)F	i	i	i	21	i	i
CCCCCCCn1c2c(c(=N)c3c1CCC3)CCCC2	i	i	i	i	83	i
Cc1ccc(C(=O)N(Cc2ccc3c(c2)OCO3)Cc2nc3ccccc3c(=O)[nH]2)cc1	i	i	i	i	i	nt
NS(=O)(=O)c1ccc(NC(=O)Nc2ccc(Cl)cc2)cc1	i	i	-26	i	i	nt
O=C1NC(=Nc2ccc(O)cc2)S/C1=C\C=C\c1ccco1	i	i	-24.2	i	nt	i
COc1ccccc1S(=O)(=O)N[C@H]1CC[C@@H](CCNC(=O)C2CCOCC2)O[C@H]1CO	i	i	i	i	i	i
O=C(N/N=C/c1c[nH]c2ccc(Br)cc12)C1CC1	i	i	-34	nt	i	i
CC(C)(C)C(=O)CNCC(=O)C(C)(C)C	i	i	i	25	i	nt
CCOC(=O)Cn1c(COc2ccccc2OC)[n+](C)c2ccccc21	i	i	nt	i	i	nt
COc1ccccc1CN1[C@H](CO)[C@H]2c3ccccc3N(C(=O)c3cccnc3)C[C@H]21	i	130	i	i	i	i
Nc1ccc(N=Nc2ccccc2)c2ccccc12	i	i	i	i	i	i
SMILES	AF4-AF9 inh	S100A4 inh HTS	Ecoli rRNA inh	SIRT5 inh	ERAP1 inh	E-sel inducer
COc1cccc(S(=O)(=O)N2CCCCN3[C@H](C2)[C@H](c2ccc(C#CCC(C)C)cc2)[C@@H]3CO)c1	i	i	i	i	i	i
COc1ccc(S(=O)(=O)N(C)C[C@H]2Oc3ccc(NC(=O)Cn4cnnn4)cc3C(=O)N([C@@H](C)CO)C[C@@H]2C)cc1	i	i	i	i	i	i
N=c1c2c(n(Cc3ccc(F)cc3)c3c1CCC3)CCC2	i	i	-29	i	i	nt
O=S(=O)(N[C@H]1CC[C@H](CCNS(=O)(=O)c2ccccc2Cl)O[C@H]1CO)c1ccccc1	i	i	i	i	i	i
Cc1cccc(C)c1NC(=O)CN(C)CC(=O)Nc1ccccc1Oc1ccccc1	i	i	i	i	i	i
CC1(C(=O)NCc2cc(F)cc(C(F)(F)F)c2)C=CC2(CCCCC2)N1C(=O)c1ccccc1 (centres undefined)	i	i	i	24.4	i	i
COc1cccc(C(=O)Nc2ccc3c(c2)C(=O)N(C)C[C@H](OC)[C@H](C)CN(CC2CC2)[C@H](C)CO3)c1	i	i	i	i	i	i
N#Cc1c(Cl)cccc1Oc1ccc(S(=O)(=O)Nc2ccccc2)cc1	nt	i	-28.5	i	i	i
O=[N+]([O-])c1ccc(Nc2c3ccccc3nc3ccccc23)cc1	i	i	i	i	i	nt
O=C(Nc1cccc(S(=O)(=O)N2CCCCC2)c1)c1cc2ccccc2o1	i	i	-24.1	i	i	i
C[C@@H]1CCCCO[C@@H](CN(C)Cc2ccc3c(c2)OCO3)[C@H](C)CN([C@@H](C)CO)C(=O)c2cc(NC(=O)CCC(F)(F)F)ccc2O1	i	i	i	i	i	i
COc1ccc(C2CC(=O)Oc3c(C(CCN4CCCCC4)c4ccc(N(C)C)cc4)c(OC)cc(OC)c32)cc1 (centres undefined)	44.2	i	i	i	i	nt
COc1cccc(S(=O)(=O)N(C)C[C@H]2Oc3cc(C4=CCCCC4)ccc3S(=O)(=O)N([C@@H](C)CO)C[C@@H]2C)c1	i	i	i	i	i	i
CCCCCCCN1C=CC(=O)CC1	i	i	i	i	i	i
COc1ccc(CN(C)C[C@H]2Oc3c(NC(=O)Nc4ccc(F)cc4)cccc3C(=O)N([C@@H](C)CO)C[C@@H]2C)cc1	i	i	i	30.1	i	i
O=C(C[C@@H]1C[C@H]2c3cc(NC(=O)NC4CCCCC4)ccc3O[C@H]2[C@@H](CO)O1)NCc1cccnc1	i	i	i	i	i	i
Cc1ccc(-n2cc(CN3CCN(Cc4nccn4C)CC3)c(-c3ccc(F)cc3)n2)cc1	i	i	i	112.5	i	i
